Calls of active or inactive are those of the source.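 Rule for the calls: active = EC50 for reversing nicotinamide-shortened yeast lifespan at or below a set limit; inactive = EC50 above that limit.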
Test system: S. cerevisiae DeaD BB579, nicotinamide rescue growth, OD615 48 h
Assay: rescue of nicotinamide-suppressed growth of yeast BB579, dose response, yeast lifespan extension project, S. cerevisiae (AID 809)
Procedure, shortened: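 System – S. cerevisiae DeaD strain BB579 · Buffer or medium – CSMM-D glucose restrictive medium · Times – culture pre-incubation 4 h, then compound exposure 48 h, both 30 °C · Signal – OD615 absorbance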

Row | Structure (SMILES) | EC50
1 | CCOC(=O)CCS(=O)(=O)c1nc(-c2ccccc2)cc(C(F)(F)F)n1 | 1.13 µM
2 | CC(C)OCCCNS(=O)(=O)c1ccc2ccccc2c1 | > 10 µM (inactive)
3 | O=C1C(Cl)=C(Nc2ccccc2O)C(=O)N1CCc1ccccc1 | > 10 µM (inactive)
4 | CCC1CCCCN1S(=O)(=O)c1ccc(S(=O)(=O)N(Cc2cccs2)C2CC2)cc1 (stereo not given) | > 10 µM (inactive)
5 | O=C(c1c[nH]c(C(=O)C(Cl)(Cl)Cl)c1)c1ccccc1Cl | 8.53 µM
6 | CCOC(=O)C1Cc2cc3c(cc2C1=O)CC(C(=O)OCC)C3=O (stereo not given) | 5.89 µM
7 | CC(C)(C)C(=O)/C(=C/c1cccc([N+](=O)[O-])c1)n1cncn1 | 3.73 µM
8 | COn1c(SC2CCCCC2)nc2ccccc2c1=O | 1.14 µM
9 | Cc1n[nH]c(=O)n1-c1cccc(C(F)(F)F)c1 | > 10 µM (inactive)
10 | C=CCn1c(C)cc(C(=O)COc2ncnc3sccc23)c1C | 9.94 µM
11 | Cc1cc(C)c(S(=O)(=O)c2ccccc2)c(OC(=O)c2ccc(Cl)cc2Cl)n1 | 7.48 µM
12 | COC(=O)C1=C(C(=O)OC)SC(=C2C(=S)C(C)(C)N(C(=O)C(C)C)c3ccccc32)S1 | > 10 µM (inactive)
13 | CCOC(=O)C1CCN(C(c2cc3ccc(C)c(C)c3[nH]c2=O)c2nnnn2C2CCCCC2)CC1 (stereo not given) | > 10 µM (inactive)
14 | Cc1ccc(N(C)C(=O)Oc2ccc(C(=O)c3ccc(Cl)cc3)cc2)cc1 | > 10 µM (inactive)
15 | O=C1c2ccccc2C(=O)N1c1ncc(Cc2ccc(Cl)cc2)s1 | > 10 µM (inactive)
16 | CCCc1nc2c(c(=O)c3ccccc3n2C)c(=O)n1C1CCCCCC1 | > 10 µM (inactive)
17 | CCCNC(=O)CCC(NS(=O)(=O)c1ccc(C)cc1)C(=O)NCCC (stereo not given) | > 10 µM (inactive)
18 | CC1(C)Cc2ccccc2-c2nnc(SCC(=O)Nc3ccc4c(c3)OCO4)n21 | > 10 µM (inactive)
19 | Cc1nn(C(C)(C)C)c(OC(=O)c2ccc(Br)o2)c1Sc1ccccc1 | 7.84 µM
20 | CCOc1cc(/C=C\[N+](=O)[O-])ccc1OCC(=O)Nc1ccccc1C | > 10 µM (inactive)
21 | Cc1c(NC(=O)C(=O)/C=C(\O)c2ccc(Cl)cc2)c(=O)n(-c2ccccc2)n1C | 3.19 µM
22 | CC(C)C(c1nnnn1Cc1ccccc1)N1CCN(Cc2ccc3c(c2)OCO3)CC1 (stereo not given) | > 10 µM (inactive)
23 | C=C(C(=O)c1ccccc1)C(CC(=O)c1ccccc1)c1ccccc1 (stereo not given) | 8.08 µM
24 | Cc1cc(C)n2cc(CSc3nnc(N)s3)nc2n1 | > 10 µM (inactive)
25 | CNC(=O)/C(C#N)=C/c1c(F)cccc1Cl | 7.85 µM

Row | Structure (SMILES) | EC50
26 | CN1C(=O)C(C(=O)Nc2ccccc2F)c2ccccc21 (stereo not given) | 9.71 µM
27 | Cc1ccc2nc(N3C(=O)C(O)=C(C(=O)c4ccco4)C3c3cccs3)sc2c1 (stereo not given) | 6.68 µM
28 | Nn1c(-c2ccccn2)nnc1-c1ccccn1 | > 10 µM (inactive)
29 | COc1cccc(/C=C/C(=O)c2c(O)cc(C)oc2=O)c1O | > 10 µM (inactive)
30 | Cc1cc(N=Cc2c(O)ccc3ccccc23)no1 | 5.54 µM
31 | Cc1ccnc(SCc2cc(=O)c(OC(=O)c3ccco3)co2)n1 | 8.45 µM
32 | CN(C)c1ccc(S(=O)(=O)c2ccc(Cl)cc2)cc1 | > 10 µM (inactive)
33 | Cc1ccc(S(=O)(=O)C(C#N)c2nc3ccccc3nc2N2CCCC2)cc1 (stereo not given) | > 10 µM (inactive)
34 | Cc1ccc2[nH]c(=O)c(CN(CCO)Cc3nnnn3CCc3ccccc3)cc2c1 | > 10 µM (inactive)
35 | CC(=O)[C@H]1[C@H](c2cccc(Cl)c2)C(C#N)(C#N)[C@@H]2c3ccccc3C=CN21 | 8.71 µM
36 | COc1ccc(/C=C(\C#N)C(=O)N2CCOCC2)cc1Br | 8.72 µM
37 | C[C@]12CC[C@@H](O)C[C@@H]1CC[C@@H]1[C@@H]2CC[C@]2(C)[C@@H](O)CC[C@@H]12 | > 10 µM (inactive)
38 | CCOc1ccc(N=Cc2c(O)c3ccccc3oc2=O)cc1 | > 10 µM (inactive)
39 | CCOC(=O)C1=C(N)OC2=C(C(=O)CCC2)C1c1sccc1C (stereo not given) | 9.37 µM
40 | CC1CC(C)CN(S(=O)(=O)c2cccc(C(=O)N3C(=O)c4cccc(N)c4C3=O)c2)C1 (stereo not given) | 4.71 µM
41 | CCn1ccc(C(=O)Nc2ccc(S(=O)(=O)Nc3ccccc3OC)cc2)n1 | > 10 µM (inactive)
42 | Cc1cc2c(c(=O)n1CCc1ccccc1)C(c1ccco1)C(C#N)=C(N)O2 (stereo not given) | > 10 µM (inactive)
43 | O=C1NC(=O)N(CCC2=CCCCC2)C(=O)/C1=C\c1cccs1 | 7.01 µM
44 | O=C(Nc1cccc(Cl)c1)c1ccc2c(=O)n3c(nc2c1)CCCCC3 | 6.59 µM
45 | O=C(N/N=C/c1cccc(F)c1)c1c(O)c2ccccc2[nH]c1=O | 3.21 µM
46 | COC(=O)c1sc2ncn(-n3c(C)ccc3C)c(=O)c2c1C | > 10 µM (inactive)
47 | CN=C(SCc1cc2c(cc1Cl)OCO2)c1c(O)n(C)c(=O)n(C)c1=O | 6.46 µM
48 | Cc1ccc(Oc2nc3ccccc3n3c(C)nnc23)c(C)c1 | > 10 µM (inactive)
49 | COc1ccccc1CNC(=O)C(CCSC)NS(=O)(=O)c1ccc2c(c1)oc(=O)n2C (stereo not given) | > 10 µM (inactive)
50 | O=C(c1cnn2c(C(F)F)cc(C3CC3)nc12)N1CCCC1 | > 10 µM (inactive)

Row | Structure (SMILES) | EC50
51 | O=c1c(Cl)c(NCCCO)cnn1-c1nc2ccccc2[nH]1 | 7.65 µM
52 | O=C(/C=C(\O)c1ccc(Cl)cc1)C(=O)NNC(=O)C(O)(c1ccccc1)c1ccccc1 | 2.75 µM
53 | O=C(c1ccc(F)cc1)C(CN1CCOCC1)c1ccccc1 (stereo not given) | 1.12 µM
54 | Cn1c(=O)c(=O)n(C)c2cc(S(=O)(=O)N3CCN(Cc4ccccc4)CC3)ccc21 | > 10 µM (inactive)
55 | CCCn1c(SCC(=O)c2ccc3c(c2)NC(=O)CO3)nc2ccccc21 | > 10 µM (inactive)
56 | O=C1CC(c2ccccc2)CC(O)=C1C=NCCN1CCOCC1 (stereo not given) | 6.42 µM
57 | CCn1c(/N=C/c2ccccc2NS(=O)(=O)c2ccc(C)cc2)nc2ccccc21 | 3.3 µM
58 | COc1cc(/C=C/C(=O)C2C(=O)C=C(C)OC2=O)cc(OC)c1O (stereo not given) | 6.69 µM
59 | COc1ccc(N(C(=O)C(C)C)S(=O)(=O)c2ccc(Cl)cc2)cc1 | > 10 µM (inactive)
60 | CCc1ccc2nc(N3C(=O)C(O)=C(C(=O)c4ccco4)C3c3cccs3)sc2c1 (stereo not given) | 9.41 µM
61 | O=C(/C(=C/O)N=Nc1ccc(Cl)cc1)c1ccncc1 | 2.64 µM
62 | O=C1c2ccccc2NC(c2cnc3ccccc3n2)N1O (stereo not given) | 1.42 µM
63 | O=C(NNC1=Nc2cccc3cccc1c23)c1ccccc1Br | > 10 µM (inactive)
64 | Cc1ccc(/C=C/C(=O)C2C(=O)c3ccccc3C2=O)cc1 | 8.56 µM
65 | C=C(C(=O)c1ccccc1)C(C)CC(=O)c1ccccc1 (stereo not given) | 6.42 µM
66 | CCc1oc2ccccc2c1C(=O)CCN1CCCCC1 | 8.21 µM
67 | CC(=O)Oc1ccc(N(C(C)=O)S(=O)(=O)c2ccc(C)c([N+](=O)[O-])c2)cc1 | > 10 µM (inactive)
68 | O=C(NCC1CCCO1)c1c(O)c2ccccc2[nH]c1=O (stereo not given) | > 10 µM (inactive)
69 | O=C(O)c1ccc(O)c(N2C(=O)Nc3ccccc3N2O)c1 | > 10 µM (inactive)
70 | C=CCn1c(O)c(C(CC)=NCCN2CCOCC2)c(=O)[nH]c1=O | > 10 µM (inactive)
71 | Cc1ccc(S(=O)(=O)N[C@@H](Cc2ccccc2)C(=O)CCl)cc1 | 5.97 µM
72 | CCOC(=O)c1c(C)oc2c1c(C(c1cccnc1)N1CCOCC1)c(O)c1ccccc12 (stereo not given) | > 10 µM (inactive)
73 | COCCCNC(CC(=O)Nc1ccc(OC)cc1OC)C(=O)O (stereo not given) | > 10 µM (inactive)
74 | CC(C)(C)OC(=O)[C@H]1[C@H](c2ccc([N+](=O)[O-])cc2)C2(C(=O)c3ccccc3C2=O)C2c3ccccc3C=NN21 (stereo not given in full) | 8.16 µM
75 | CC1CCCCC1NC(=O)/C(C#N)=C/c1ccccc1F (stereo not given) | 7.11 µM

Source: PubChem BioAssay AID809 (SRMLSC, 2007)
